The values below come from ChEMBL document CHEMBL1154477, “1,2,3-Triazol-carboxanilides and 1,2,3-triazol-(N-benzyl)-carboxamides as BK-potassium channel activators. XII” (Eur J Med Chem, 2008).

Structures are written as SMILES.

Type in all cases: tissue-based
The target of experiment [1] is Calcium-activated potassium channel subunit alpha-1 (Rattus norvegicus) (UniProt Q62976). The experiment in a line: (§1) Activation of BK channel in Wistar rat thoracic aorta assessed as relaxation of KCl-induced contraction. The procedure, abridged:
(§2)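 Endothelium-denuded aortic rings in Tyrode at 37 °C, gassed 95% O2/5% CO2. Denudation was confirmed by under 10% acetylcholine relaxation of KCl 20 mM tone. Rings were precontracted with KCl 20 mM, then given cumulative 3-fold increasing concentrations from 10 nM (DMSO stock, diluted in Tyrode). Efficacy was maximal relaxation as % of KCl tone; pIC50 was derived only when efficacy was ≥55%. 5-10 experiments.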

The target of experiment [2] is Calcium-activated potassium channel subunit alpha-1 (Rattus norvegicus, UniProt Q62976). The experiment is described as §1. The procedure, abridged:
as §2

In experiment [3] the target is Calcium-activated potassium channel subunit alpha-1 (Rattus norvegicus) (UniProt Q62976). The experiment in a line: Activation of BK channel in Wistar rat thoracic aorta assessed as relaxation of KCl-induced contraction in presence of potassium channel blocker TEAC. Put shortly: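 Endothelium-denuded aortic rings in gassed Tyrode at 37 °C, incubated with tetraethylammonium chloride 10 mM for 20 min before KCl 20 mM precontraction. Cumulative 3-fold increasing concentrations from 10 nM were added at the plateau. Relaxation was expressed as % of KCl tone, with pIC50 as the negative log molar concentration halving the tone. 5-10 experiments.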
Chain of Calcium-activated potassium channel subunit alpha-1 (Rattus norvegicus) (Q62976 whole entry): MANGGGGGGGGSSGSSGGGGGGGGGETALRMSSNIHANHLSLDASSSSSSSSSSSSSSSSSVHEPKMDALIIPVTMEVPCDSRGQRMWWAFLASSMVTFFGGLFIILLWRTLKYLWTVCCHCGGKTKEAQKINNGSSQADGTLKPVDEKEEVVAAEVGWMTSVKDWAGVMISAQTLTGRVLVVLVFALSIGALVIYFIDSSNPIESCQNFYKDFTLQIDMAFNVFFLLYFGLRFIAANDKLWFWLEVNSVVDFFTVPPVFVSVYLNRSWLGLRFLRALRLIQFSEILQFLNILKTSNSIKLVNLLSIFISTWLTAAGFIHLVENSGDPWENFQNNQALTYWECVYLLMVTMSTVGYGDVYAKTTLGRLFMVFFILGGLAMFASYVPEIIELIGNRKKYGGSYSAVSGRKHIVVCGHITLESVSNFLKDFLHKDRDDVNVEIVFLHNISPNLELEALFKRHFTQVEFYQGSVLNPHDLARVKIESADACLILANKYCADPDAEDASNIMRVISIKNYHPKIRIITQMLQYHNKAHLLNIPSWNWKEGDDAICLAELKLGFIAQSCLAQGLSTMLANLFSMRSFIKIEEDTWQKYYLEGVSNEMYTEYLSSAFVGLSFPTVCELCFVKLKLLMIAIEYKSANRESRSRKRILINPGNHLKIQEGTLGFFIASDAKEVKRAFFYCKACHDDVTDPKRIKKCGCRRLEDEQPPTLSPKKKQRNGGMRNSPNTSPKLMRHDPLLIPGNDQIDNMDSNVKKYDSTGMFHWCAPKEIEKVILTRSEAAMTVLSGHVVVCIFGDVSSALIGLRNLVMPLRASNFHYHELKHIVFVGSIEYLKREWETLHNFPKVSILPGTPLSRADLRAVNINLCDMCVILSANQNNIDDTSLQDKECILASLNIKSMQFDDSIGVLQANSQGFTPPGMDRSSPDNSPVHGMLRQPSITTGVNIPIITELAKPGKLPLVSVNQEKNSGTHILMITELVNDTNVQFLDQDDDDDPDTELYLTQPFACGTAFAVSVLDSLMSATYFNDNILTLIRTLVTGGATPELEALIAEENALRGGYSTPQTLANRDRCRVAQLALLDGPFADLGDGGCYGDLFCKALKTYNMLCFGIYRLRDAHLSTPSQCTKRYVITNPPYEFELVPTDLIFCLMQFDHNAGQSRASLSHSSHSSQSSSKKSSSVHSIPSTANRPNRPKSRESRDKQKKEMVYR

Chain of Calcium-activated potassium channel subunit alpha-1 (Q62976 whole entry): as above

Consider `Cc1c(C(=O)Nc2ccccc2)nnn1Cc1ccccc1O`, for which the Emax (in general, the size of the effect at its maximum, as opposed to the concentration needed) in experiment [1] amounted to 89%; in experiment [3], 37%. Besides, the IC50 (commonly the point on the concentration scale where inhibition reaches its midpoint) in experiment [2] is 17.8 µM.
As for `Cc1c(C(=O)Nc2ccccc2O)nnn1Cc1ccccc1O`, in experiment [1], the maximal response (Emax) is 81%. Also, the IC50 in experiment [2] is 20.4 µM.
With `Cc1c(C(=O)Nc2ccccc2O)nnn1Cc1ccccc1Cl`, in experiment [1], the Emax turned out to be 52%.
Consider `Cc1c(C(=O)NCc2ccccc2Cl)nnn1Cc1ccccc1O`, for which the Emax in experiment [1] came out at 51%.
With `Cc1c(C(=O)Nc2ccccc2O)nnn1Cc1ccccc1F`, the Emax in experiment [1] is 35%.
Turning to `O=c1[nH]c2cc(C(F)(F)F)ccc2n1-c1cc(C(F)(F)F)ccc1O`, in experiment [1], the Emax was 94%. In experiment [2], the IC50 was 5.13 µM.
Turning to `Cc1c(C(=O)NCc2ccccc2O)nnn1Cc1ccccc1F`, the Emax in experiment [1] is 24%.
Turning to `Cc1c(C(=O)Nc2ccc(Cl)cc2)nnn1Cc1ccccc1O`, the Emax in experiment [1] was found to be 53%.
Still for that read-out and setting: to `Cc1c(C(=O)NCc2ccccc2)nnn1Cc1ccccc1O` belongs 48%.
As for `Cc1c(C(=O)NCc2ccccc2O)nnn1Cc1ccccc1O`, the Emax in experiment [1] stood at 76%. The IC50 in experiment [2] is 21.9 µM.
Turning to `Cc1c(C(=O)NCc2ccccc2O)nnn1Cc1ccccc1Cl`, in experiment [1], the Emax amounted to 49%.
